Screening results: PubChem BioAssay, Broad Institute
Only some compounds are listed: those with a hit (about 1.1% of all), similar ones and a draw of the others.
CAL PDZ FP-1 = blocks peptide binding to human CAL PDZ domain. 330,000 compounds, 0.02% hits. purified CAL PDZ, TMR-peptide fluorescence polarization, 1 h. inhibition, % at 20 µM;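 active means highest replicate inhibition of at least 40%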;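 further: plate controls were DMSO neutral control wells for no effect and unlabeled competitor peptide control wells for full effect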
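Control set: unlabelled peptide and DMSO controls / Material: purified CerCALP PDZ construct / Timing: 1 h incubation at room temperature before polarization reading / Doses: 20 µM, one dose / Detection: fluorescence polarization (mP)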
CAL PDZ FP-2 = inhibitors of human CAL PDZ peptide binding; Q9HD26; purified CAL PDZ, TMR-peptide fluorescence polarization, 1 h; inhibition, % at 24.9 µM; 300,000 compounds, 0.92% hits; AID 602252;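 active means mean inhibition of at least 30% with at least half of replicates also reaching 30%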;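 further: 0% = DMSO neutral control and 100% = excess unlabeled competitor peptide PRC23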
Keap1-Nrf2 PPI = inhibitors of human Keap1-Nrf2 protein-protein interaction; Q14145; Keap1 Kelch-Nrf2 peptide fluorescence polarization, 1536-well; inhibition, % at 9.4 µM; 340,000 compounds, 0.15% hits; AID 504523; in the data active means inhibition above about 12%;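 further: human Keap1 Kelch domain with fluorescein labeled Nrf2 9mer peptide probe; 0% = neutral control wells and 100% = peptide positive control; higher means more block of Keap1 binding to Nrf2 peptide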
Target sequence (Q14145 whole entry, looked up, the tested form may be a part): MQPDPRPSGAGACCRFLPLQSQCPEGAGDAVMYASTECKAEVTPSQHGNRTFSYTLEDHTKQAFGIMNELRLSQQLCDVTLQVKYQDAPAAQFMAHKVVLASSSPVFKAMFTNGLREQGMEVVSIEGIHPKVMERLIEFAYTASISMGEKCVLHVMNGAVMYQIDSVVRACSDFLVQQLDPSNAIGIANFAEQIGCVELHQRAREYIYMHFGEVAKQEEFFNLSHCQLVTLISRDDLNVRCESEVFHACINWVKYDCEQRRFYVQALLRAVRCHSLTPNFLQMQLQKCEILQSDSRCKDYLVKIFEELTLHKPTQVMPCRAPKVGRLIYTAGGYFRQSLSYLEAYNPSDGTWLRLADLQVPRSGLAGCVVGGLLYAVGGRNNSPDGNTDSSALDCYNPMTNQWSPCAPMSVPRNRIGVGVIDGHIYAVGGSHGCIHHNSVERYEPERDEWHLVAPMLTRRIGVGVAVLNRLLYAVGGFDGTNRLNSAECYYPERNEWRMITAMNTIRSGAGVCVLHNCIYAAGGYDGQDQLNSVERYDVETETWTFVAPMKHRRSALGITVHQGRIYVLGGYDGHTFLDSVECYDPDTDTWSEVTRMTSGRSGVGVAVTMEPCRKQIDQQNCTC
C-LANA FP = inhibitors of KSHV LANA C-terminal domain DNA binding; MBP-C-LANA/FAM-LBS DNA binding, fluorescence polarization; inhibition, % at 9 µM; 340,000 compounds, 0.078% hits;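 active means highest replicate inhibition at or above 60% at 9 µM, even if other replicates fall short; inactive means all replicates below 60% inhibition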;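 further: 0% = neutral control wells and 100% = 4 µM acridine orange control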
miR-122 sensor = miR-122 inhibition in Huh7 cells | Huh7 miR-122 Renilla luciferase sensor, 48 h; neutral wells = 0, positive control = 100 | activation (reporter increase), % at 12.5 µM | 340,000 compounds, 0.3% hits;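 active means mean replicate activation score at least 90 and every replicate individually at or above 90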;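 further: higher luciferase means less miR-122 activity so hits act as miR-122 inhibitors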
* marks the source's active call; other numbers are inactive results; ? = inconclusive; . = no result given; + = active, no number; ! = repeats disagree; [ ] = dose if it differs, or a comment.

SMILES | CAL PDZ FP-1 | CAL PDZ FP-2 | Keap1-Nrf2 PPI | C-LANA FP | miR-122 sensor
CO[C@H]1CN(C)C(=O)c2ccc(NS(C)(=O)=O)cc2OC[C@@H](C)N(C(=O)C2CCOCC2)C[C@@H]1C | . | . | . | . | -7[16.7 µM]
COc1ccc(-c2nn(CCC#N)cc2/C=N/O)cc1 | 0 | -2 | 0 | 4 | .
CCn1ncc(Br)c1C(=O)Nc1cccc(F)c1 | 23 | 33* | -1 | 4 | .
CN(CC1COc2ccccc2O1)C(=O)c1cc(COc2c(F)cccc2F)on1 (configuration not stated) | -1 | 57* | -1 | -2 | -1
CO[C@H]1CN(C)C(=O)c2cc(NC(=O)C3CCCC3)ccc2OC[C@H](C)N(S(C)(=O)=O)C[C@H]1C | . | . | . | . | 12[16.7 µM]
Nc1c(/C=C2/C=CC(=O)C(O)=C2)c(=O)nc2sc(CC(=O)N3CCOCC3)nn12 | -3 | -24 | -3 | 110* | .
CC(C)NC(=O)NC(=O)CSc1ccc(S(=O)(=O)N2CCOCC2)cn1 | -2 | -1 | 2 | 2 | 3
C[C@@H]1CN([C@H](C)CO)C(=O)Cc2cc(NC(=O)CCN3CCOCC3)ccc2O[C@H]1CN(C)C(=O)Nc1ccc2c(c1)OCO2 | . | . | . | . | 5[16.7 µM]
C[C@H](O)C#Cc1ccc2c(c1)O[C@@H](CN(C)CC1CCOCC1)[C@@H](C)CN([C@H](C)CO)S2(=O)=O | . | . | . | . | 13[16.7 µM]
Cc1ccc(C)n1Cc1ccc(C(=O)O)cc1 | -3 | . | -4 | 114* | -12
Cc1ccc(S(=O)(=O)c2c(N)n(Cc3ccco3)c3nc4ccccc4nc23)cc1 | -2 | -1 | -8 | 3 | 121*
CCC(=O)N1C[C@H](O)COC[C@@H]2O[C@@H](CC(=O)NCC3CCCCC3)CC[C@H]21 | . | . | . | . | 18[16.7 µM]
CC(=O)c1ccc(OCc2cc(C(=O)NCCc3ccc(Cl)cc3)no2)cc1 | 2 | 68* | -2 | -1 | -6
COc1ccc(NC(=O)Nc2ccc3c(c2)[C@H]2C[C@@H](CC(=O)NCc4ccccc4F)O[C@@H](CO)[C@H]2O3)cc1 | . | . | . | . | -1[16.7 µM]
CCCNC(=O)N1C[C@H](O)COC[C@@H]2O[C@@H](CC(=O)N3CCOCC3)CC[C@H]21 | . | . | . | . | 4[16.7 µM]
C[C@@H]1CN([C@H](C)CO)C(=O)c2cc(NC(=O)CCC(F)(F)F)ccc2O[C@@H](C)CCCCO[C@H]1CN(C)C(=O)Nc1ccc(C(F)(F)F)cc1 | . | . | . | . | 8[16.7 µM]
O=[N+]([O-])c1ccc(Cl)cc1N/N=C/c1ccncc1 | 0 | . | 4 | 0 | 2
COc1ccc(S(=O)(=O)N(C)C[C@@H]2Oc3ccc(NC(=O)NC4CCCCC4)cc3C(=O)N([C@@H](C)CO)C[C@H]2C)cc1 | . | . | . | . | -2[16.7 µM]
Cc1ccc2ncccc2c1N | 2 | -3 | -1 | 7 | -4
Cc1cc(C)c(S(=O)(=O)N2CCN=C2c2ccccc2)cc1C | 0 | -2 | -7 | 2 | 100*
CC1Cc2ccccc2N1C(=O)COC(=O)c1cccc(Br)c1 (configuration not stated) | -2 | 182* | -1 | -1 | -2
CC(Oc1ccccc1)C(=O)N=Nc1c(O)[nH]c2ccc([N+](=O)[O-])cc12 (configuration not stated) | -2 | -3 | 1 | 1 | 232*
CS(=O)(=O)N(CC(=O)Nc1cccc(F)c1)c1cccc([N+](=O)[O-])c1 | -2 | 1 | 1 | 0 | 277*
COc1cccc2c1C(=O)c1c(O)c3c(c(O)c1C2=O)CC(O)(C(=O)CO)CC3OC1CC(N(C)C)C(O)C(C)O1 (configuration not stated) | 13 | 8 | ? | 114* | -17
S=c1c2c(nc3nc[nH]n13)CCC2 | 0 | . | -2 | 63* | .
SMILES | CAL PDZ FP-1 | CAL PDZ FP-2 | Keap1-Nrf2 PPI | C-LANA FP | miR-122 sensor
COc1ccccc1N/C(=N/S(=O)(=O)c1ccc(C)cc1)c1ccccc1 | 0 | 3 | 1 | 1 | 135*
O=S(=O)(c1ccc(NC(=S)NCc2cccnc2)cc1)N1CCCCC1 | 0 | . | -4 | -1 | 79
CSc1nc2c(c(=O)[nH]1)C(c1cccs1)C1=C(CCCC1=O)N2 (configuration not stated) | -1 | 32* | 1 | -1 | 6
CSc1ccccc1OCc1cc(C(=O)N(C)Cc2nonc2C)no1 | 0 | 36* | 1 | -1 | -9
Cc1cc(NC(=O)CSc2ccc(-c3ccccc3)nn2)no1 | -3 | 1 | -4 | 0 | -5
O=[N+]([O-])c1ccc(N=Nc2c(O)[nH]c3ccc(F)cc23)cc1 | . | 42* | 4 | 3 | -2
Cc1ccc(-c2ccc(S(=O)(=O)NCc3ccco3)cc2)cc1 | 0 | + | -3 | 1 | .
O=S(=O)(Nc1ccc2c3c(cccc13)CC2)c1ccccc1 | . | . | . | . | 2
C#CCN(C(=O)c1ccc(OC2CCN(Cc3ccccn3)CC2)cc1)C1CCCCC1 | 1 | 55* | 3 | 0 | -7
Cc1ccccc1-n1nnnc1SCC(=O)c1c(N)n(C)c(=O)n(C)c1=O | 1 | 32* | -5 | -1 | -21
COc1cccc(-c2ccc3c(c2)[C@H]2[C@H](CCN2S(=O)(=O)c2ccccc2C)[C@H](CO)N3)c1 | . | . | . | . | 2[16.7 µM]
O=S1(=O)CC/C(=N\Nc2ccccc2)c2ccsc21 | -1 | 33* | -5 | -3 | .
COC(=O)C1(C(F)(F)F)N=C(N(C)C)OC(N(C)C)=N1 | -2 | 42* | 0 | -1 | 4
Cc1cccc(C)c1NC(=O)CSc1nnc(-c2ccco2)n1N | -1 | -2 | -2 | 1 | -5
COc1ccccc1C(=O)NC(CCSC)C(=O)NC1CCCCCC1 (configuration not stated) | -1 | . | -5 | -1 | .
C[C@H]1CCCCO[C@@H](CN(C)C(=O)C2CCCCC2)[C@@H](C)CN([C@@H](C)CO)C(=O)c2cc(NC(=O)Cc3ccccc3)ccc2O1 | . | . | . | . | -6[16.7 µM]
C[C@@H]1CN([C@@H](C)CO)C(=O)c2cc(NC(=O)CCCN(C)C)ccc2O[C@@H](C)CCCCO[C@@H]1CN(C)S(=O)(=O)c1ccc(F)cc1 | . | . | . | . | 10[16.7 µM]
COc1cccc(OC)c1C(=O)NNC(=O)c1ccc(F)cc1 | -1 | 68* | -2 | 0 | .
CSc1ccc(S(=O)(=O)Nc2ccc(F)cc2)cc1 | -1 | -4 | -3 | 0 | 120*
CN1C(=O)c2cc(NS(=O)(=O)c3ccccc3Cl)ccc2OC[C@@H]2O[C@@H](CC(=O)O)CC[C@H]21 | . | . | . | . | 2[16.7 µM]
CCn1cc(CNC(=O)c2ccc(OC3CCN(Cc4ccccn4)CC3)cc2)cn1 | 0 | -4 | -6 | 0 | 0
COc1ccc(CNC(=O)CN2C(=O)CSc3ccc(S(=O)(=O)N4CCOCC4)cc32)c(OC)c1 | -1 | -5 | -7 | 0 | -3
CC(C)c1ccc(NC2CCCN(C(=O)c3ccnn3C)C2)cc1 (configuration not stated) | -1 | 55* | 1 | -2 | 3
CCN(CC)C(=O)CN1C(=O)C2CC=C(Cl)CC2C1=O (configuration not stated) | 1 | . | -2 | 5 | -17
Nc1ccc2cc3[nH]c4cc(N)ccc4c3nc2c1 | 3 | -2 | 161* | 164* | -3
Cc1ccc(S(=O)(=O)Nc2cccc3c2O[C@H](CN(C)Cc2ccc(C(F)(F)F)cc2)[C@@H](C)CN([C@H](C)CO)C3=O)cc1 | . | . | . | . | 63[16.7 µM]
